Where “and” joins values, the source holds several entries; their conditions need not be identical. Equal entries are not always repeated. Calls of active or inactive are those of the source. The calls are words filed in the database; no cut-off is given here.
Key:
Nucleic Acid [1] = experiment: (§1) Compound was evaluated for the association constant to an isolated site of DNA; format: nucleic-acid assay; set-up: unit not given here; conditions: Bos taurus
Nucleic Acid [2] = experiment: Compound was evaluated for the binding parameter by determining rate constant; format: nucleic-acid assay; conditions: Bos taurus
Nucleic Acid [3] = experiment: Compound was evaluated for the binding parameter by determining the number of nucleotides occluded by a bound angelicin (n); format: nucleic-acid assay; conditions: Bos taurus
Nucleic Acid [4] = experiment: (§2) Compound was evaluated for the frequency of the binding site that is the number of molecules bound to every nucleotide (1/n); format: nucleic-acid assay; conditions: Bos taurus
Mus musculus = species on record: Mus musculus; experiment: Compound was evaluated for 50% inhibition of DNA synthesis in Ehrlich ascites tumor cells by irradiation (365 nM) at 1.9 x 10e -5M incubated with [3H]thymidine at 37 degree C (p 0.05); format: functional
Outline: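 Ehrlich ascites tumor cells (2×10^7 cells/mL in Hanks' solution) are irradiated on ice with the compound present, using an HPW 125 lamp at 20 cm. 2×10^6 cells are then pulsed with 1 μCi [3H]thymidine for 15 min at 37 °C. TCA-insoluble counts are taken as % of untreated controls, at least duplicates per dose. UV-A dose for 50% inhibition is derived by probit analysis.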

Homo sapiens [5] = species on record: Homo sapiens; experiment: Erythema induction by 8-methoxypsoralen (8-MOP) for comparison at dose of 8 J/cm e2 ultraviolet-A radiation in patient, +=moderate; format: functional, organism-based
Outline: (§3)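 Psoriasis patients, with 4×4 cm skin areas per treatment. Ethanolic solution (0.1% w/v) is applied topically to 5 μg/cm² and left to evaporate. After 20 min, the area is irradiated with a UV-A fluorescent PUVA lamp. Starting dose is 2.5 J/cm², increased up to 13 J/cm² by skin tolerance. Control areas get compound without UV-A, or UV-A alone.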

[6] = Percentage of clearance of psoriatic lesions by 8-methoxypsoralen (8-MOP) for comparison at dose of 10 J/cm e2 ultraviolet-A radiation; format: ADME, organism-based; conditions: in vivo; outline: as §3
[7] = Percentage of clearance of psoriatic lesions by the compound at dose of 6 J/cm e2 ultraviolet-A radiation; format: ADME, organism-based; conditions: in vivo; outline: as §3
Homo sapiens [8] = species on record: Homo sapiens; experiment: Number of treatments at dose of 4 J/cm e2 ultraviolet-A radiation (patient); format: functional; outline: as §3
Homo sapiens [9] = species on record: Homo sapiens; experiment: Erythema induction by the compound at dose of 10 J/cm e2 ultraviolet-A radiation in patient; - = absent; format: functional, organism-based; outline: as §3
Homo sapiens [10] = species on record: Homo sapiens; experiment: (§4) Number of treatments at dose of 6 J/cm e2 ultraviolet-A radiation; format: functional; outline: as §3
Homo sapiens [11] = species on record: Homo sapiens; experiment: Pigmentation capacity of 8-methoxypsoralen (8-MOP) for comparison at dose of 8 J/cm e2 ultraviolet-A radiation in patient; +=moderate; format: functional, organism-based; outline: as §3
Homo sapiens [12] = species on record: Homo sapiens; experiment: Erythema induction by the compound at dose of 8 J/cm e2 ultraviolet-A radiation in patient; - = absent; format: functional, organism-based; outline: as §3
Homo sapiens [13] = species on record: Homo sapiens; experiment: Erythema induction by the compound at dose of 6 J/cm e2 ultraviolet-A radiation in patient; - = absent; format: functional, organism-based; outline: as §3
Homo sapiens [14] = species on record: Homo sapiens; experiment: Pigmentation capacity of 8-methoxypsoralen (8-MOP) for comparison at dose of 6 J/cm e2 ultraviolet-A radiation in patient; + = moderate; format: functional, organism-based; outline: as §3
[15] = Percentage of clearance of psoriatic lesions by the compound at dose of 10 J/cm e2 ultraviolet-A radiation; format: ADME, organism-based; conditions: in vivo; outline: as §3
[16] = Percentage of clearance of psoriatic lesions by the compound at dose of 4 J/cm e2 ultraviolet-A radiation; format: ADME, organism-based; conditions: in vivo; outline: as §3
Homo sapiens [17] = species on record: Homo sapiens; experiment: Pigmentation capacity of 8-methoxypsoralen (8-MOP) for comparison at dose of 10 J/cm e2 ultraviolet-A radiation in patient; +=moderate; format: functional, organism-based; outline: as §3
[18] = Percentage of clearance of psoriatic lesions by 8-methoxypsoralen (8-MOP) for comparison at dose of 8 J/cm e2 ultraviolet-A radiation; format: ADME, organism-based; conditions: in vivo; outline: as §3
[19] = Percentage of clearance of psoriatic lesions by 8-methoxypsoralen (8-MOP) for comparison at dose of 6 J/cm e2 ultraviolet-A radiation; format: ADME, organism-based; conditions: in vivo; outline: as §3
Homo sapiens [20] = species on record: Homo sapiens; experiment: Pigmentation capacity of 8-methoxypsoralen (8-MOP) for comparison at dose of 4 J/cm e2 ultraviolet-A radiation in patient; - = absent; format: functional, organism-based; outline: as §3
Homo sapiens [21] = species on record: Homo sapiens; experiment: as §4; format: functional; outline: as §3; remark: listed apart in the source
Homo sapiens [22] = species on record: Homo sapiens; experiment: Number of treatments at dose of 8 J/cm e2 ultraviolet-A radiation; format: functional; outline: as §3
Homo sapiens [23] = species on record: Homo sapiens; experiment: Pigmentation capacity at dose of 6 J/cm e2 ultraviolet-A radiation in patient; + = moderate; format: functional, organism-based; outline: as §3
Homo sapiens [24] = species on record: Homo sapiens; experiment: Erythema induction by the compound at dose of 4 J/cm e2 ultraviolet-A radiation in patient; - = absent; format: functional, organism-based; outline: as §3
[25] = Percentage of clearance of psoriatic lesions by the compound at dose of 8 J/cm e2 ultraviolet-A radiation; format: ADME, organism-based; conditions: in vivo; outline: as §3
Homo sapiens [26] = species on record: Homo sapiens; experiment: Number of treatments at dose of 10 J/cm e2 ultraviolet-A radiation; format: functional; outline: as §3
Bos taurus [27] = species on record: Bos taurus; experiment: as §1
Bos taurus [28] = species on record: Bos taurus; experiment: as §2
Homo sapiens [29] = species on record: Homo sapiens; experiment: Number of treatments at dose of 9 J/cm e2 ultraviolet-A radiation; format: functional; outline: as §3
Homo sapiens [30] = species on record: Homo sapiens; experiment: Erythema induction by the compound at dose of 9 J/cm e2 ultraviolet-A radiation in patient; - = absent; format: functional, organism-based; outline: as §3
Homo sapiens [31] = species on record: Homo sapiens; experiment: Pigmentation capacity at dose of 9 J/cm e2 ultraviolet-A radiation in patient; + = moderate; format: functional, organism-based; outline: as §3
Homo sapiens [32] = species on record: Homo sapiens; experiment: Pigmentation capacity at dose of 8 J/cm e2 ultraviolet-A radiation in patient; + = moderate; format: functional, organism-based; outline: as §3
[33] = Percentage of clearance of psoriatic lesions by the compound at dose of 9 J/cm e2 ultraviolet-A radiation; format: ADME, organism-based; conditions: in vivo; outline: as §3
[34] = Percentage of clearance of psoriatic lesions by 8-methoxypsoralen (8-MOP) for comparison at dose of 9 J/cm e2 ultraviolet-A radiation; format: ADME, organism-based; conditions: in vivo; outline: as §3

Q: For `Cc1cc2c(o1)c(C)cc1c(C)cc(=O)oc12`, which K (Nucleic Acid [1]) is on record?
A: 3310

Q: What about the Rate constant (Nucleic Acid [2]) of the same molecule?
A: 0.0702 min⁻¹

Q: What about the Activity (Nucleic Acid [3]) of the same molecule?
A: 22.2

Q: And the Activity (Nucleic Acid [4])?
A: 0.045

Q: What about the ID50 (Mus musculus) of the same molecule?
A: 3.87e+18 quanta

Q: Which K (Nucleic Acid [1]) does the source give for `Cc1cc2c(o1)c(C)cc1ccc(=O)oc12` here?
A: 1980

Q: And the Rate constant (Nucleic Acid [2])?
A: 0.03 min⁻¹

Q: What about the Activity (Nucleic Acid [3]) of the same molecule?
A: 12.8

Q: What about the Activity (Nucleic Acid [4]) of the same molecule?
A: 0.078

Q: What about the ID50 (Mus musculus) of the same molecule?
A: 1.19e+19 quanta

Q: For `Cc1c(C)c2occc2c2oc(=O)ccc12`, which ID50 (Mus musculus) is on record?
A: 3e+19 quanta

Q: With `COc1c2occc2cc2ccc(=O)oc12` [METHOXSALEN] as the molecule, how does the K (Nucleic Acid [1]) read?
A: 736

Q: What about the Rate constant (Nucleic Acid [2]) of the same molecule?
A: 0.031 min⁻¹

Q: What about the Activity (Nucleic Acid [3]) of the same molecule?
A: 7.81

Q: What about the Activity (Nucleic Acid [4]) of the same molecule?
A: 0.128

Q: And the ID50 (Mus musculus)?
A: 1.38e+19 quanta

Q: What does the source list for `Cc1cc(=O)oc2c1cc(C)c1occc12`?
A: K (Nucleic Acid [1]): 2990; Rate constant (Nucleic Acid [2]): 0.0523 min⁻¹; Activity (Nucleic Acid [3]): 15.9; Activity (Nucleic Acid [4]): 0.063; ID50 (Mus musculus): 4e+18 quanta

Q: What does the source list for `O=c1ccc2ccc3occc3c2o1` [ANGELICIN]?
A: K (Nucleic Acid [1]): 560; Rate constant (Nucleic Acid [2]): 0.011 min⁻¹; Activity (Nucleic Acid [3]): 15.9; Activity (Nucleic Acid [4]): 0.063; ID50 (Mus musculus): 2.5e+19 quanta

Q: With `Cc1cc(=O)oc2c1cc(C)c1occ(C)c12` as the molecule, how does the K (Nucleic Acid [1]) read?
A: 10100

Q: What about the Erythema induction (Homo sapiens [5]) of the same molecule?
A: moderate

Q: What about the Rate constant (Nucleic Acid [2]) of the same molecule?
A: 0.133 min⁻¹

Q: What about the Activity (Nucleic Acid [3]) of the same molecule?
A: 11

Q: What about the Activity (Nucleic Acid [4]) of the same molecule?
A: 0.091

Q: What about the Lesion_Clearance [6] of the same molecule?
A: 90%

Q: What about the Lesion_Clearance [7] of the same molecule?
A: 100%

Q: What about the Activity (Homo sapiens [8]) of the same molecule?
A: 11

Q: What about the Erythema induction (Homo sapiens [9]) of the same molecule?
A: inactive

Q: And the Activity (Homo sapiens [10])?
A: 9

Q: And the Pigmentation capacity (Homo sapiens [11])?
A: moderate

Q: And the Erythema induction (Homo sapiens [12])?
A: inactive

Q: And the Erythema induction (Homo sapiens [13])?
A: inactive

Q: And the Pigmentation capacity (Homo sapiens [14])?
A: moderate

Q: What about the Lesion_Clearance [15] of the same molecule?
A: 90%

Q: What about the Lesion_Clearance [16] of the same molecule?
A: 95%

Q: And the Pigmentation capacity (Homo sapiens [17])?
A: moderate

Q: What about the Lesion_Clearance [18] of the same molecule?
A: 75%

Q: What about the Lesion_Clearance [19] of the same molecule?
A: 80% and 85%

Q: What about the Pigmentation capacity (Homo sapiens [20]) of the same molecule?
A: inactive

Q: And the Activity (Homo sapiens [21])?
A: 9

Q: What about the Activity (Homo sapiens [22]) of the same molecule?
A: 11

Q: And the Pigmentation capacity (Homo sapiens [23])?
A: moderate

Q: And the ID50 (Mus musculus)?
A: 6e+16 quanta

Q: And the Erythema induction (Homo sapiens [24])?
A: inactive

Q: What about the Lesion_Clearance [25] of the same molecule?
A: 100%

Q: What about the Activity (Homo sapiens [26]) of the same molecule?
A: 15

Q: Which results are given for `Cc1cc2ccc(=O)oc2c2ccoc12`?
A: Rate constant (Nucleic Acid [2]): 0.036 min⁻¹; Activity (Nucleic Acid [3]): 20.8; K (Bos taurus [27]): 925; ID50 (Mus musculus): 2.63e+19 quanta; Activity (Bos taurus [28]): 0.048

Q: With `Cc1cc2ccc(=O)oc2c2c(C)coc12` as the molecule, how does the K (Nucleic Acid [1]) read?
A: 6300

Q: What about the Rate constant (Nucleic Acid [2]) of the same molecule?
A: 0.099 min⁻¹

Q: What about the Activity (Nucleic Acid [3]) of the same molecule?
A: 16.4

Q: What about the Activity (Homo sapiens [29]) of the same molecule?
A: 15

Q: And the Activity (Nucleic Acid [4])?
A: 0.061

Q: And the Erythema induction (Homo sapiens [30])?
A: inactive

Q: And the Pigmentation capacity (Homo sapiens [31])?
A: moderate

Q: And the Pigmentation capacity (Homo sapiens [32])?
A: moderate

Q: What about the Erythema induction (Homo sapiens [12]) of the same molecule?
A: inactive

Q: What about the Lesion_Clearance [33] of the same molecule?
A: 90%

Q: What about the Lesion_Clearance [18] of the same molecule?
A: 85%

Q: What about the Activity (Homo sapiens [22]) of the same molecule?
A: 15

Q: And the Lesion_Clearance [34]?
A: 70%

Q: What about the ID50 (Mus musculus) of the same molecule?
A: 2.2e+18 quanta

Q: What about the Lesion_Clearance [25] of the same molecule?
A: 100%

Q: Which K (Nucleic Acid [1]) does the source give for `Cc1cc2c(o1)c(C)c(C)c1ccc(=O)oc12` here?
A: 3730

Q: What about the Rate constant (Nucleic Acid [2]) of the same molecule?
A: 0.023 min⁻¹

Q: What about the Activity (Nucleic Acid [3]) of the same molecule?
A: 14.3

Q: And the Activity (Nucleic Acid [4])?
A: 0.07

Q: And the ID50 (Mus musculus)?
A: 3e+19 quanta

Source: ChEMBL document CHEMBL1122710, “6-Methylangelicins: a new series of potential photochemotherapeutic agents for the treatment of psoriasis” (J Med Chem, 1984)
